Assays:
Assay type in all cases: functional
HCC 2998 = assay: Growth inhibition of human HCC2998 cells at 10 uM after 48 hrs by sulforhodamine B assay; conditions: HCC 2998, 48 h, read-out: GI
Method in brief: (§1)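 NCI one-dose primary screen at 10 (printed mM) across the 60-line panel. Cells in RPMI 1640 with 5% FBS and 2 mM L-glutamine, plated at 5000–40,000 cells/well and incubated 24 h before dosing. Exposure 48 h at 37 °C, 5% CO2. Adherent cells were fixed with cold TCA, suspension cells fixed after settling. SRB stain, absorbance 515 nm. Reported as percent growth of treated cells relative to control.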

BT-549 = assay: Growth inhibition of human BT549 cells at 10 uM after 48 hrs by sulforhodamine B assay; conditions: BT-549, 48 h, read-out: GI; method in brief: as §1
EKVX = assay: Cytotoxicity against human EKVX cells after 48 hrs by sulforhodamine B assay
Method in brief: (§2)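 NCI 60-panel screen. Cells were grown in RPMI 1640 with 5% FBS and L-glutamine and plated at 5000–40,000 cells/well according to doubling time. They were preincubated 24 h at 37 °C, 5% CO2, then exposed 48 h to five 10-fold dilutions. Adherent cells were fixed with cold TCA, final 10%; suspension cells were fixed after settling. Cells were stained with 0.4% SRB and read at 515 nm. Tz/C/Ti growth curves gave GI50, TGI and LC50.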

SN12C = assay: Growth inhibition of human SN12C cells at 10 uM after 48 hrs by sulforhodamine B assay; conditions: read-out: GI
Method in brief: (§3)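 NCI-60 single-dose screen. Cells grown in RPMI 1640 with 5% FBS and L-glutamine, plated at 5000–40,000 cells/well by doubling time, and preincubated 24 h at 37 °C, 5% CO2. Compound stocks in DMSO, added at one concentration, then incubated 48 h. Adherent cells fixed with cold TCA (10% final), stained with 0.4% SRB, dye solubilized in 10 mM Tris base, A515 read. Reported as percent growth relative to untreated control.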

SW-620 = assay: Cytotoxicity against human SW620 cells after 48 hrs by sulforhodamine B assay; conditions: SW-620, 48 h; method in brief: as §2
IGROV-1 = assay: Cytotoxicity against human IGROV1 cells after 48 hrs by sulforhodamine B assay; conditions: IGROV-1, 48 h; method in brief: as §2
NCI-H322M = assay: Growth inhibition of human NCI-H322M cells at 10 uM after 48 hrs by sulforhodamine B assay; conditions: read-out: GI; method in brief: as §1
SNB-75 = assay: Cytotoxicity against human SNB75 cells after 48 hrs by sulforhodamine B assay; conditions: SNB-75, 48 h; method in brief: as §2
HCT-116 = assay: Growth inhibition of human HCT116 cells at 10 uM after 48 hrs by sulforhodamine B assay; conditions: HCT-116, 48 h, read-out: GI; method in brief: as §1
SK-MEL-2 = assay: Growth inhibition of human SK-MEL-2 cells at 10 uM after 48 hrs by sulforhodamine B assay; conditions: SK-MEL-2, 48 h, read-out: GI; method in brief: as §1
ACHN = assay: Cytotoxicity against human ACHN cells after 48 hrs by sulforhodamine B assay; method in brief: as §2
SNB-19 = assay: Growth inhibition of human SNB19 cells at 10 uM after 48 hrs by sulforhodamine B assay; conditions: SNB-19, 48 h, read-out: GI; method in brief: as §3
LOX IMVI = assay: Cytotoxicity against human LOXIMVI cells after 48 hrs by sulforhodamine B assay; method in brief: as §2
NCI-H23 = assay: Growth inhibition of human NCI-H23 cells at 10 uM after 48 hrs by sulforhodamine B assay; conditions: NCI-H23, 48 h, read-out: GI; method in brief: as §1
SF-295 = assay: Cytotoxicity against human SF295 cells after 48 hrs by sulforhodamine B assay; conditions: SF-295, 48 h; method in brief: as §2
HOP-92 = assay: Growth inhibition of human HOP92 cells at 10 uM after 48 hrs by sulforhodamine B assay; conditions: HOP-92, 48 h, read-out: GI; method in brief: as §1
NCI/ADR-RES [1] = assay: Cytotoxicity against human NCI/ADR-RES cells after 48 hrs by sulforhodamine B assay; method in brief: as §2
HL-60(TB) = assay: Cytotoxicity against human HL-60(TB) cells after 48 hrs by sulforhodamine B assay; conditions: HL-60, 48 h
Method in brief: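 NCI 60-panel five-dose assay. Cells are grown in RPMI 1640 with 5% FBS and L-glutamine. They are plated at 5000–40,000 cells/well according to doubling time and pre-incubated 24 h at 37 °C, 5% CO2. DMSO-stock compound is added at five 10-fold or ½-log dilutions for 48 h. Settled suspension cells are fixed, then SRB-stained and read at 515 nm. Percent growth is computed from time-zero, control and treated absorbances, and LC50 is taken where protein falls 50% below the starting level.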

SF-268 = assay: Cytotoxicity against human SF268 cells after 48 hrs by sulforhodamine B assay; conditions: SF-268, 48 h; method in brief: as §2
SK-MEL-5 = assay: Cytotoxicity against human SK-MEL-5 cells after 48 hrs by sulforhodamine B assay; conditions: SK-MEL-5, 48 h; method in brief: as §2
T47D = assay: Growth inhibition of human T47D cells at 10 uM after 48 hrs by sulforhodamine B assay; conditions: read-out: GI; method in brief: as §3
UACC-257 = assay: Cytotoxicity against human UACC257 cells after 48 hrs by sulforhodamine B assay; conditions: UACC-257, 48 h
Method in brief: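 NCI 60 panel five-dose screen. Cells in RPMI 1640 with 5% FBS and 2 mM L-glutamine, plated at 5000–40,000 cells/well and preincubated 24 h. Compounds were tested at five 10-fold concentrations (0.01–100) for 48 h at 37 °C, 5% CO2. Cells were fixed with TCA and stained with SRB, absorbance 515 nm. GI50, TGI and LC50 were taken from % growth curves against time-zero and control.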

OVCAR-8 = assay: Growth inhibition of human OVCAR8 cells at 10 uM after 48 hrs by sulforhodamine B assay; conditions: OVCAR-8, 48 h, read-out: GI; method in brief: as §1
DU-145 = assay: Cytotoxicity against human DU145 cells after 48 hrs by sulforhodamine B assay; conditions: DU-145, 48 h; method in brief: as §2
NCI/ADR-RES [2] = assay: Growth inhibition of human NCI/ADR-RES cells at 10 uM after 48 hrs by sulforhodamine B assay; conditions: read-out: GI; method in brief: as §1
[3] = read-out: LC50 (the source's name)

O=C(CCc1nnc(-c2ccc(Cl)cc2Cl)o1)c1nc2ccccc2[nH]1
inhibition of growth at 10 µM (HCC 2998): 34.1%
inhibition of growth at 10 µM (BT-549): 43.6%
GI50 (EKVX): 5.48 µM
TGI (EKVX): 100 µM
CC50 (EKVX; [3]): 100 µM
inhibition of growth at 10 µM (SN12C): 38.8%
GI50 (SW-620): 3.46 µM
TGI (SW-620): 16.3 µM
CC50 (SW-620; [3]): 74.3 µM
GI50 (IGROV-1): 5.26 µM
TGI (IGROV-1): 39.1 µM
CC50 (IGROV-1; [3]): 100 µM
inhibition of growth at 10 µM (NCI-H322M): 24%
GI50 (SNB-75): 18.7 µM
CC50 (SNB-75; [3]): 100 µM
inhibition of growth at 10 µM (HCT-116): 77.9%
inhibition of growth at 10 µM (SK-MEL-2): 40.6%
GI50 (ACHN): 11.9 µM
TGI (ACHN): 100 µM
CC50 (ACHN; [3]): 100 µM
inhibition of growth at 10 µM (SNB-19): 24.9%
GI50 (LOX IMVI): 4.03 µM
TGI (LOX IMVI): 39.8 µM
CC50 (LOX IMVI; [3]): 100 µM
inhibition of growth at 10 µM (NCI-H23): 38.1%
GI50 (SF-295): 5.98 µM
TGI (SF-295): 42.9 µM
CC50 (SF-295; [3]): 100 µM
inhibition of growth at 10 µM (HOP-92): 93.3%
GI50 (NCI/ADR-RES [1]): 5.4 µM
TGI (NCI/ADR-RES [1]): 100 µM
CC50 (NCI/ADR-RES [1]; [3]): 100 µM
GI50 (HL-60(TB)): 2.23 µM
TGI (HL-60(TB)): 19.3 µM
CC50 (HL-60(TB); [3]): 100 µM
GI50 (SF-268): 7.3 µM
TGI (SF-268): 46.6 µM
CC50 (SF-268; [3]): 100 µM
GI50 (SK-MEL-5): 2.88 µM
TGI (SK-MEL-5): 14.9 µM
CC50 (SK-MEL-5; [3]): 64.6 µM
inhibition of growth at 10 µM (T47D): 48%
GI50 (UACC-257): 13.7 µM
TGI (UACC-257): 44.4 µM
CC50 (UACC-257; [3]): 100 µM
inhibition of growth at 10 µM (OVCAR-8): 42.8%
GI50 (DU-145): 17.8 µM
TGI (DU-145): 100 µM
CC50 (DU-145; [3]): 100 µM
inhibition of growth at 10 µM (NCI/ADR-RES [2]): 36.7%

Reference: ChEMBL document CHEMBL2040797, “Synthesis of benzimidazoles bearing oxadiazole nucleus as anticancer agents” (2012)
